Experimental data from ChEMBL document CHEMBL1127523, “Design and synthesis of side-chain conformationally restricted phenylalanines and their use for structure-activity studies on tachykinin NK-1 receptor” (J Med Chem, 1994).

Legend:
[1] = biological target: T1, Neuromedin-K receptor (Rattus norvegicus, UniProt P16177); experiment: Concentration required to inhibit the specific binding of [125I]BH-ELE to Neurokinin-3 (NK-3) receptor in rat brain synaptosomes; format: subcellular
T1 sequence (P16177 whole entry): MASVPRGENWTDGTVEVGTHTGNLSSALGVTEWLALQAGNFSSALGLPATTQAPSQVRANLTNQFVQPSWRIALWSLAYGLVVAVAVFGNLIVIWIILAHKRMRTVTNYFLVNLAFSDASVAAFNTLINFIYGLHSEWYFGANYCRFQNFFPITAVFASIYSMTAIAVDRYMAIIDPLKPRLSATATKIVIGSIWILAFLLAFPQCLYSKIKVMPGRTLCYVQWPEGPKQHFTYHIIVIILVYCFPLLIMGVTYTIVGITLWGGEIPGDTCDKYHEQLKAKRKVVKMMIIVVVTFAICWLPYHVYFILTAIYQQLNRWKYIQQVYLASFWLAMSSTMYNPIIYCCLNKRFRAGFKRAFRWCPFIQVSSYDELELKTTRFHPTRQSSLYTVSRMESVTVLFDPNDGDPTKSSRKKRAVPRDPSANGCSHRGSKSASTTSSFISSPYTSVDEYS
Procedure, shortened: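 Rat brain synaptosomes in Krebs-Ringer phosphate buffer with BSA, bacitracin and glucose. Incubated 15 min at 20 °C with 40 pM [125I]BHELE and increasing peptide concentrations, gamma counted. Triplicates, two to eight independent experiments; nonspecific binding defined with eledoisin 10⁻⁶ M. IC50 estimated from Hill plots of titration curves.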

[2] = biological target: Substance-P receptor (Rattus norvegicus, UniProt P14600); experiment: Concentration required to inhibit the specific binding of [125I]BH-SP to Neurokinin-1 (NK-1) receptor in rat brain synaptosomes; format: subcellular
[3] = biological target: T2, Substance-K receptor (Rattus norvegicus, UniProt P16610); experiment: Concentration required to inhibit the specific binding of [3H]NKA to Neurokinin-2 (NK-2) receptor in rat duodenum membranes
T2 sequence (P16610 whole entry): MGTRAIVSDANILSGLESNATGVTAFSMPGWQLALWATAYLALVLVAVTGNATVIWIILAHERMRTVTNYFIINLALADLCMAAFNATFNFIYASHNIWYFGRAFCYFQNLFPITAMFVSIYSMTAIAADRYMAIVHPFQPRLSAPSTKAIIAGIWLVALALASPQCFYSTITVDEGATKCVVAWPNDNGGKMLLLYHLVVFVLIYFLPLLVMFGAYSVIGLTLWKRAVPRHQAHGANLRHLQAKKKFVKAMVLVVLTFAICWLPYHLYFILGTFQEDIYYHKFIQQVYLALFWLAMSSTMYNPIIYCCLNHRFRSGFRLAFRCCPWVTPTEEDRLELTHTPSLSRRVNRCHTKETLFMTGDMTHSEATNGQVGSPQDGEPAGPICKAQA

[4] = species: Cavia porcellus; experiment: Effective concentration required for its inhibition of nonspecific binding to guinea pig ileal membranes; format: functional

Substance-P receptor, sequence (P14600 whole entry): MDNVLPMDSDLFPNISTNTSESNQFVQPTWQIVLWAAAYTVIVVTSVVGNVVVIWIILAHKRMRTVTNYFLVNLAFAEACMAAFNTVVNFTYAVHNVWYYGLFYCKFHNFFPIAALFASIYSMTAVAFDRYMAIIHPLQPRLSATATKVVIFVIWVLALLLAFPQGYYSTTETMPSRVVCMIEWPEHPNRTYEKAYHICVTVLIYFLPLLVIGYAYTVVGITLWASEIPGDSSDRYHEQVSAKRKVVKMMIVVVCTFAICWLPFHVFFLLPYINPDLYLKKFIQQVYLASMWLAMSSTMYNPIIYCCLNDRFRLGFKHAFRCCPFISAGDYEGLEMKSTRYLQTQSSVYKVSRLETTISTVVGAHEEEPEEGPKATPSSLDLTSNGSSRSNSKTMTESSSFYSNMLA

| SMILES | IC50 [1] [µM] | IC50 [2] [µM] | IC50 [3] [µM] | EC50 [4] [µM] |
| --- | --- | --- | --- | --- |
| CSCC[C@H](NC(=O)[C@H](CC(C)C)NC(=O)CNC(=O)[C@@H](NC(=O)[C@H](Cc1ccccc1)NC(=O)[C@H](CCC(N)=O)NC(=O)[C@H](CCC(N)=O)NC(=O)[C@@H]1CCCN1C(=O)[C@H](CCCCN)NC(=O)[C@@H]1CCCN1C(=O)[C@@H](N)CCCNC(=N)N)[C@H]1CCc2cc3ccccc3cc21)C(N)=O | 0.11 | 0.0006 | 0.029 | – |
| CSCC[C@H](NC(=O)[C@H](CC(C)C)NC(=O)CNC(=O)[C@H](Cc1ccccc1)NC(=O)[C@H](NC(=O)[C@H](CCC(N)=O)NC(=O)[C@H](CCC(N)=O)NC(=O)[C@@H]1CCCN1C(=O)[C@H](CCCCN)NC(=O)[C@@H]1CCCN1C(=O)[C@@H](N)CCCN=C(N)N)C1Cc2ccccc2C1)C(N)=O | > 10 | 2.8 | 3.9 | 4.17 |
| CSCC[C@H](NC(=O)[C@H](CC(C)C)NC(=O)CNC(=O)[C@H](Cc1ccccc1)NC(=O)[C@@H]1Cc2ccccc2CN1C(=O)[C@H](CCC(N)=O)NC(=O)[C@H](CCC(N)=O)NC(=O)[C@@H]1CCCN1C(=O)[C@H](CCCCN)NC(=O)[C@@H]1CCCN1C(=O)[C@@H](N)CCCN=C(N)N)C(N)=O | 1.9 | 2.4 | 0.52 | – |
| CSCC[C@H](NC(=O)[C@H](CC(C)C)NC(=O)[C@@H]1CCCN1C(=O)[C@H](Cc1ccccc1)NC(=O)[C@H](Cc1ccccc1)NC(=O)[C@H](CCC(N)=O)NC(=O)[C@H](CCC(N)=O)NC(=O)[C@@H]1CCCN1C(=O)[C@H](CCCCN)NC(=O)[C@@H]1CCCN1C(=O)[C@@H](N)CCCN=C(N)N)C(N)=O | > 10 | 0.0029 | > 10 | 0.002 |
| CSCC[C@H](NC(=O)[C@H](CC(C)C)NC(=O)CNC(=O)[C@@H]1Cc2ccccc2CN1C(=O)[C@H](Cc1ccccc1)NC(=O)[C@H](CCC(N)=O)NC(=O)[C@H](CCC(N)=O)NC(=O)[C@@H]1CCCN1C(=O)[C@H](CCCCN)NC(=O)[C@@H]1CCCN1C(=O)[C@@H](N)CCCN=C(N)N)C(N)=O | 20 | 1.2 | 18 | – |
| CSCC[C@H](NC(=O)[C@H](CC(C)C)NC(=O)CNC(=O)[C@@H](NC(=O)[C@H](Cc1ccccc1)NC(=O)[C@H](CCC(N)=O)NC(=O)[C@H](CCC(N)=O)NC(=O)[C@@H]1CCCN1C(=O)[C@H](CCCCN)NC(=O)[C@@H]1CCCN1C(=O)[C@@H](N)CCCN=C(N)N)C(C)(C)C)C(N)=O | 0.065 | 0.0026 | 0.009 | 0.0025 |
| CSCC[C@H](NC(=O)[C@H](CC(C)C)NC(=O)CNC(=O)[C@H](Cc1ccccc1)NC(=O)/C(=C/c1ccccc1)NC(=O)[C@H](CCC(N)=O)NC(=O)[C@H](CCC(N)=O)NC(=O)[C@@H]1CCCN1C(=O)[C@H](CCCCN)NC(=O)[C@@H]1CCCN1C(=O)[C@@H](N)CCCN=C(N)N)C(N)=O | > 10 | – | 4.9 | 3.1 |
| CSCC[C@H](NC(=O)[C@H](CC(C)C)NC(=O)CNC(=O)[C@H](CCSC)NC(=O)[C@H](Cc1ccccc1)NC(=O)[C@H](CCC(N)=O)NC(=O)[C@H](CCC(N)=O)NC(=O)[C@@H]1CCCN1C(=O)[C@H](CCCCN)NC(=O)[C@@H]1CCCN1C(=O)[C@@H](N)CCCNC(=N)N)C(N)=O | 1.2 | 0.018 | – | – |
| CSCC[C@H](NC(=O)[C@H](CC(C)C)NC(=O)CNC(=O)[C@H](Cc1ccccc1)NC(=O)/C(=C\c1ccccc1)NC(=O)[C@H](CCC(N)=O)NC(=O)[C@H](CCC(N)=O)NC(=O)[C@@H]1CCCN1C(=O)[C@H](CCCCN)NC(=O)[C@@H]1CCCN1C(=O)[C@@H](N)CCCN=C(N)N)C(N)=O | 11.7 | – | 0.95 | 0.0084 |
| CSCC[C@H](NC(=O)[C@H](CC(C)C)NC(=O)CNC(=O)[C@H](Cc1ccccc1)NC(=O)[C@H](CCSC)NC(=O)[C@H](CCC(N)=O)NC(=O)[C@H](CCC(N)=O)NC(=O)[C@@H]1CCCN1C(=O)[C@H](CCCCN)NC(=O)[C@@H]1CCCN1C(=O)[C@@H](N)CCCNC(=N)N)C(N)=O | 7.4 | 2.7 | – | – |
| CSCC[C@H](NC(=O)[C@H](CC(C)C)NC(=O)CNC(=O)[C@@H](NC(=O)[C@H](Cc1ccccc1)NC(=O)[C@H](CCC(N)=O)NC(=O)[C@H](CCC(N)=O)NC(=O)[C@@H]1CCCN1C(=O)[C@H](CCCCN)NC(=O)[C@@H]1CCCN1C(=O)[C@@H](N)CCCN=C(N)N)C(C)(C)S(C)(=O)=O)C(N)=O | 0.19 | 0.00784 | 0.16 | 0.0011 |
| CSCC[C@H](NC(=O)[C@H](CC(C)C)NC(=O)CNC(=O)[C@@H](NC(=O)[C@H](Cc1ccccc1)NC(=O)[C@H](CCC(N)=O)NC(=O)[C@H](CCC(N)=O)NC(=O)[C@@H]1CCCN1C(=O)[C@H](CCCCN)NC(=O)[C@@H]1CCCN1C(=O)[C@@H](N)CCCNC(=N)N)C1c2ccccc2-c2ccccc21)C(N)=O | 0.091 | 0.0025 | 0.041 | – |
| CSCC[C@H](NC(=O)[C@H](CC(C)C)NC(=O)CNC(=O)[C@@H](NC(=O)[C@H](Cc1ccccc1)NC(=O)[C@H](CCC(N)=O)NC(=O)[C@H](CCC(N)=O)NC(=O)[C@@H]1CCCN1C(=O)[C@H](CCCCN)NC(=O)[C@@H]1CCCN1C(=O)[C@@H](N)CCCN=C(N)N)C1c2ccccc2-c2ccccc21)C(N)=O | – | – | – | 0.0057 |
| CSCC[C@H](NC(=O)[C@H](CC(C)C)NC(=O)CNC(=O)[C@@H](NC(=O)[C@H](Cc1ccccc1)NC(=O)[C@H](CCC(N)=O)NC(=O)[C@H](CCC(N)=O)NC(=O)[C@@H]1CCCN1C(=O)[C@H](CCCCN)NC(=O)[C@@H]1CCCN1C(=O)[C@@H](N)CCCNC(=N)N)C(C)(C)SC)C(N)=O | 0.17 | 0.0024 | 0.068 | – |
| CSCC[C@H](NC(=O)[C@H](CC(C)C)NC(=O)CNC(=O)[C@@H](NC(=O)[C@H](Cc1ccccc1)NC(=O)[C@H](CCC(N)=O)NC(=O)[C@H](CCC(N)=O)NC(=O)[C@@H]1CCCN1C(=O)[C@H](CCCCN)NC(=O)[C@@H]1CCCN1C(=O)[C@@H](N)CCCN=C(N)N)C(C)(C)SC)C(N)=O | – | – | – | 0.0017 |
| CSCC[C@H](NC(=O)[C@H](CC(C)C)NC(=O)CNC(=O)[C@H](Cc1ccccc1)NC(=O)[C@@H](NC(=O)[C@H](CCC(N)=O)NC(=O)[C@H](CCC(N)=O)NC(=O)[C@@H]1CCCN1C(=O)[C@H](CCCCN)NC(=O)[C@@H]1CCCN1C(=O)[C@@H](N)CCCN=C(N)N)C(c1ccccc1)c1ccccc1)C(N)=O | – | – | – | 0.226 |
| CSCC[C@H](NC(=O)[C@H](CC(C)C)NC(=O)CNC(=O)[C@H](Cc1ccccc1)NC(=O)[C@@H](NC(=O)[C@H](CCC(N)=O)NC(=O)[C@H](CCC(N)=O)NC(=O)[C@@H]1CCCN1C(=O)[C@H](CCCCN)NC(=O)[C@@H]1CCCN1C(=O)[C@@H](N)CCCNC(=N)N)C(c1ccccc1)c1ccccc1)C(N)=O | 17 | 1.3 | 3.6 | – |
| CSCC[C@H](NC(=O)[C@H](CC(C)C)NC(=O)CNC(=O)[C@@H](NC(=O)[C@H](Cc1ccccc1)NC(=O)[C@H](CCC(N)=O)NC(=O)[C@H](CCC(N)=O)NC(=O)[C@@H]1CCCN1C(=O)[C@H](CCCCN)NC(=O)[C@@H]1CCCN1C(=O)[C@@H](N)CCCNC(=N)N)C(c1ccccc1)c1ccccc1)C(N)=O | 2.2 | 0.5 | 0.67 | – |
| CSCC[C@H](NC(=O)[C@H](CC(C)C)NC(=O)CNC(=O)[C@H](Cc1ccccc1)NC(=O)[C@H](Cc1ccccc1)NC(=O)[C@H](CCC(N)=O)NC(=O)[C@H](CCC(N)=O)NC(=O)[C@@H]1CCCN1C(=O)[C@H](CCCCN)NC(=O)[C@@H]1CCCN1C(=O)[C@@H](N)CCCN=C(N)N)C(N)=O [SUBSTANCE P] | 0.13 | – | – | – |
